Experimental data published in ChEMBL document CHEMBL2346559, “Optimization of benzoxazole-based inhibitors of Cryptosporidium parvum inosine 5'-monophosphate dehydrogenase” (J Med Chem, 2013).

What was measured:
[1] = target: T1, Inosine-5'-monophosphate dehydrogenase (Cryptosporidium parvum, UniProt Q8T6T2); test: Inhibition of Cryptosporidium parvum N-terminal His6-tagged IMPDH-mediated NADH production expressed in Escherichia coli BL21(DE3) preincubated for 5 mins prior to substrate addition by fluorescence assay
T1 sequence (Q8T6T2 whole entry): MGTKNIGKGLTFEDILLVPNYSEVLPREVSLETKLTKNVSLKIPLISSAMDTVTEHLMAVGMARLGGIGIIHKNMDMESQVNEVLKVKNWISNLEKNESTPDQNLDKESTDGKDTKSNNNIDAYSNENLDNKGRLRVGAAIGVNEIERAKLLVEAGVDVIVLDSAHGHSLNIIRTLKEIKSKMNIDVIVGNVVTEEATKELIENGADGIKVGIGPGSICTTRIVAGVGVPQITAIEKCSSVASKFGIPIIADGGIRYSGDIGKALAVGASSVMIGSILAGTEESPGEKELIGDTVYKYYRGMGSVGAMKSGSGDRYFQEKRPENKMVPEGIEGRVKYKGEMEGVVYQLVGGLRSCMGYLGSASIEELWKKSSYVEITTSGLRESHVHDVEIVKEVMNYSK

[2] = target: Inosine-5'-monophosphate dehydrogenase 2 (Homo sapiens, UniProt P12268); test: Inhibition of human IMPDH2
Liver [3] = test: Half life in mouse liver microsomes by LC/MS/MS analysis in presence of NADPH; format: ADME, Microsome
How it was run: (§1)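 Incubation with mouse liver microsomes at 37 °C, with and without NADPH. Percent of compound remaining measured at several time points; half-life from a fit to first-order decay.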

Liver [4] = test: Half life in mouse liver microsomes by LC/MS/MS analysis; format: ADME, Microsome; how it was run: as §1
[5] = Cytotoxicity against African green monkey COS cells after 3 days by Alamar blue assay; format: cell-based; details: chlorocebus aethiops, read-out: LD50
How it was run: (§2)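 Tested in parallel against HeLa, HEK293, COS and CHO cells. Viability was read as metabolic activity by alamarBlue and expressed as LD50.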

Toxoplasma gondii [6] = test: Antiparasitic activity against transgenic Toxoplasma gondii expressing Cryptosporidium parvum IMPDH; format: functional, organism-based
How it was run: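 Engineered T. gondii strain that depends on CpIMPDH for guanine nucleotide synthesis, run alongside the wild-type RH strain, whose native eukaryotic IMPDH also gauges host-cell cytotoxicity. Antiparasitic EC50 is the average of three independent determinations unless otherwise stated, with some values from two determinations.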

[7] = Cytotoxicity against CHO cells after 3 days by Alamar blue assay; format: cell-based, Cricetulus griseus; details: chinese hamster, read-out: LD50; how it was run: as §2
[8] = Cytotoxicity against human HEK293 cells after 3 days by Alamar blue assay; format: cell-based; details: read-out: LD50; how it was run: as §2
[9] = Cytotoxicity against human HeLa cells after 3 days by Alamar blue assay; format: cell-based; details: read-out: LD50; how it was run: as §2
[10] = target: T1, Inosine-5'-monophosphate dehydrogenase; test: Inhibition of Cryptosporidium parvum N-terminal His6-tagged IMPDH-mediated NADH production expressed in Escherichia coli BL21(DE3) preincubated for 5 mins prior to substrate addition by fluorescence assay in presence of BSA
How it was run: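 Same CpIMPDH fluorescence assay (10 nM enzyme, 300 μM NAD, 150 μM IMP, pH 8.0 Tris buffer, 25 °C, 5 min inhibitor preincubation), run with 0.05% fatty-acid-free BSA added to gauge nonspecific protein binding. Quadruplicate points; IC50 averaged over three determinations.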

Toxoplasma gondii [11] = test: Antiparasitic activity against wild-type Toxoplasma gondii expressing eukaryotic IMPDH; format: functional, organism-based
Toxoplasma gondii [12] = test: Selectivity ratio of EC50 for wild-type Toxoplasma gondii to EC50 for Toxoplasma gondii expressing Cryptosporidium parvum IMPDH; format: functional
[13] = target: T2, Inosine-5'-monophosphate dehydrogenase (Cryptosporidium parvum) (UniProt Q8T6T2)
T2 sequence (whole entry): T1 sequence (Q8T6T2 whole entry)

[14] = target: T2, Inosine-5'-monophosphate dehydrogenase (Cryptosporidium parvum); remark: listed apart in the source

| SMILES | IC50 [1] [nM] | IC50 [2] [nM] | EC50 (Toxoplasma gondii [6]) [nM] | IC50 [10] [nM] | EC50 (Toxoplasma gondii [11]) [nM] | Ratio EC50 (Toxoplasma gondii [12]) | other results |
| --- | --- | --- | --- | --- | --- | --- | --- |
| C[C@H](Nc1cccc2ccccc12)C(=O)Nc1ccc2oc(-c3ccncc3)nc2c1 | 14 | > 5000 |  |  |  |  | t1/2 (Liver [3]): 18 min; t1/2 (Liver [4]): 27 min |
| C[C@H](Oc1cccc([N+](=O)[O-])c1Cl)C(=O)Nc1ccc2oc(-c3ccncc3)nc2c1 | 2.3 | > 5000 | 190 | 6 |  |  | CC50 at 72 h [5]: > 50000 nM; CC50 at 72 h [7]: > 50000 nM; CC50 at 72 h [8]: > 50000 nM; CC50 at 72 h [9]: > 50000 nM |
| C[C@H](Oc1cccc(Cl)c1Cl)C(=O)Nc1ccc2oc(-c3nccs3)nc2c1 | 17 | > 5000 | 300 | 30 | 2200 | 7 |  |
| C[C@H](Oc1cccc(Cl)c1Cl)C(=O)Nc1ccc2oc(-c3cncs3)nc2c1 | 1.4 | > 5000 | 200 | 2.3 | 3300 | 15 | t1/2 (Liver [3]): 7 min; t1/2 (Liver [4]): 11 min |
| CC(Oc1cccc(Cl)c1)C(=O)Nc1ccc2oc(-c3ccncc3)nc2c1 (configuration not stated) | 20 | > 5000 | 500 | 32 | 1100 | 2 |  |
| CC(Nc1cccc(Cl)c1Cl)C(=O)Nc1ccc2oc(-c3ccncc3)nc2c1 (racemic) | 2 | > 5000 | 20 |  |  |  |  |
| C[C@H](Oc1cccc(C(F)(F)F)c1Cl)C(=O)Nc1ccc2oc(-c3ccncc3)nc2c1 | 9 | > 5000 | 800 | 52 |  |  |  |
| COc1ccc(OC(C)C(=O)Nc2ccc3oc(-c4ccncc4)nc3c2)cc1 (configuration not stated) | 28 | > 5000 | 500 | 34 | > 25000 | >50 | CC50 at 72 h [5]: > 50000 nM; CC50 at 72 h [7]: > 50000 nM; CC50 at 72 h [8]: > 50000 nM; CC50 at 72 h [9]: > 50000 nM |
| CC(NC(=O)c1ccc2oc(-c3ccncc3)nc2c1)c1ccccc1 (configuration not stated) | > 5000 | > 5000 |  |  |  |  |  |
| CC(Oc1ccc(Cl)cc1Cl)C(=O)Nc1ccc2oc(-c3ccccc3)nc2c1 (configuration not stated) | > 5000 | > 5000 |  |  |  |  |  |
| CC(Cc1ccccc1)C(=O)Nc1ccc2oc(-c3ccncc3)nc2c1 (configuration not stated) | > 5000 | > 5000 |  |  |  |  |  |
| CC(Oc1cccc2ccccc12)C(=O)Nc1ccc2oc(-c3ccncc3)nc2c1 (configuration not stated) | 9 | > 5000 | 200 | 14 | 2400 | 34 |  |
| C[C@H](Oc1cccc2ccccc12)C(=O)N(C)c1ccc2oc(-c3cncs3)nc2c1 | > 5000 | > 5000 |  |  |  |  |  |
| CC(C(=O)Nc1ccc2oc(-c3ccncc3)nc2c1)c1ccccc1 (configuration not stated) | 120 | > 5000 | 2500 | 130 | 5000 |  |  |
| C[C@H](Oc1cccc(Cl)c1Cl)C(=O)Nc1cccc(NC(=O)c2ccncc2)c1 | > 5000 | > 5000 |  |  |  |  |  |
| C[C@H](Oc1cccc2ccccc12)C(=O)Nc1ccc2oc(-c3ccncc3)nc2c1 |  | > 5000 | 400 | 8 | 2200 | 5 | t1/2 (Liver [3]): 30 min |
| C[C@H](Oc1cccc(Cl)c1Cl)C(=O)Nc1ccc2nc(-c3ccncc3)oc2c1 | 0.6 | > 5000 | 20 | 4 | 3000 | 150 | CC50 at 72 h [5]: > 50000 nM; t1/2 (Liver [3]): 10 min; CC50 at 72 h [7]: > 50000 nM; t1/2 (Liver [4]): 9 min; CC50 at 72 h [8]: > 50000 nM; CC50 at 72 h [9]: > 50000 nM |
| C[C@H](Oc1cccc(Cl)c1Cl)C(=O)Nc1cc(Cl)c2oc(-c3ccncc3)nc2c1 | 240 | > 5000 |  | 600 |  |  | Kis [13]: 150 nM; Kis [14]: 210 nM |
| O=C(COc1ccc(Cl)cc1Cl)Nc1ccc2oc(-c3ccncc3)nc2c1 | > 5000 | > 5000 |  |  |  |  |  |
| CC(Oc1cccc2ccccc12)C(=O)Nc1ccc2oc(-c3ncccn3)nc2c1 (configuration not stated) | > 5000 | > 5000 |  |  |  |  |  |
